Measured values published in ChEMBL document CHEMBL3244146, “Pyranenamines: a new series of antiallergic compounds” (1979).

Columns and labels:
Rattus norvegicus [1] = experiment: Antiallergic activity in rat assessed as inhibition of egg albumin-induced passive cutaneous anaphylaxis at 0.7 mg/kg, iv treated for 30 secs followed by egg albumin-challenge measured after 30 mins relative to control; assay type: functional; details: 0.5 h
[2] = Antiallergic activity in passively sensitized rhesus monkey lungs assessed as inhibition of antigen-induced histamine release by fluorometric analysis; assay type: functional, Macaca mulatta, Lung
In short: (§1)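 Passively sensitized fragmented lung from a young adult male rhesus monkey, challenged with IgE-antihuman IgE; histamine release measured fluorometrically and SRS-A estimated by guinea pig ileum bioassay; inhibition relative to control; replicates given as number of separate lung preparations.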

[3] = Antiallergic activity in passively sensitized rhesus monkey lungs assessed as inhibition of antigen-induced histamine release at 1 x 10^-4 M by fluorometric analysis relative to control; assay type: functional, Macaca mulatta, Lung; in short: as §1
[4] = Antiallergic activity in passively sensitized rhesus monkey lungs assessed as inhibition of antigen-induced slow reacting substance of anaphylaxis release; assay type: functional, Macaca mulatta, Lung; in short: as §1
Lung [5] = experiment: Antiallergic activity in passively sensitized albino rat lungs assessed as inhibition of antigen-induced histamine release at 1 x 10^-5 M by fluorometric analysis relative to control; assay type: functional
In short: (§2)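 Fragmented lung from adult male Charles River albino rats, passively sensitized, then antigen-challenged with compound present; released histamine measured fluorometrically; inhibition reported relative to control, with replicate count given as number of separate lung preparations.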

Lung [6] = experiment: Antiallergic activity in passively sensitized albino rat lungs assessed as inhibition of antigen-induced histamine release at 1 x 10^-7 M by fluorometric analysis relative to control; assay type: functional; in short: as §2
Rattus norvegicus [7] = experiment: Ratio of antiallergic activity in iv dosed rat to antiallergic activity in po dosed rat; assay type: functional
Rattus norvegicus [8] = experiment: Antiallergic activity in po dosed rat assessed as inhibition of egg albumin-induced passive cutaneous anaphylaxis treated for 15 mins followed by egg albumin-challenge measured after 30 mins; assay type: functional; details: read-out: ID50 (the source's name)
In short: (§3)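 Oral PCA in rats: intradermal antiserum at four back sites (dose giving ~12×12 mm wheal), compound po 48 h later, 15 min before iv challenge with 0.5 mL saline containing 5 mg Evans blue plus 5 mg egg albumin; skin bluing read 30 min after challenge on two axes per wheal; six rats per dose versus ≥6 vehicle controls; percent inhibition from mean wheal size, one-sided t test.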

[9] = Antiallergic activity in passively sensitized rhesus monkey lungs assessed as inhibition of antigen-induced slow reacting substance of anaphylaxis release at 5 x 10^-5 M relative to control; assay type: functional, Macaca mulatta, Lung; in short: as §1
[10] = Antiallergic activity in passively sensitized rhesus monkey lungs assessed as inhibition of antigen-induced slow reacting substance of anaphylaxis release at 1 x 10^-6 M relative to control; assay type: functional, Macaca mulatta, Lung; in short: as §1
[11] = Antiallergic activity in passively sensitized rhesus monkey lungs assessed as inhibition of antigen-induced slow reacting substance of anaphylaxis release at 1 x 10^-5 M relative to control; assay type: functional, Macaca mulatta, Lung; in short: as §1
Lung [12] = experiment: Antiallergic activity in passively sensitized albino rat lungs assessed as inhibition of antigen-induced histamine release at 1 x 10^-8 M by fluorometric analysis relative to control; assay type: functional; in short: as §2
[13] = Antiallergic activity in passively sensitized rhesus monkey lungs assessed as inhibition of antigen-induced slow reacting substance of anaphylaxis release at 1 x 10^-4 M relative to control; assay type: functional, Macaca mulatta, Lung; in short: as §1
[14] = Antiallergic activity in passively sensitized rhesus monkey lungs assessed as inhibition of antigen-induced histamine release at 1 x 10^-5 M by fluorometric analysis relative to control; assay type: functional, Macaca mulatta, Lung; in short: as §1
Lung [15] = experiment: Antiallergic activity in passively sensitized albino rat lungs assessed as inhibition of antigen-induced histamine release at 1 x 10^-6 M by fluorometric analysis relative to control; assay type: functional; in short: as §2
[16] = Antiallergic activity in passively sensitized rhesus monkey lungs assessed as inhibition of antigen-induced histamine release at 5 x 10^-5 M by fluorometric analysis relative to control; assay type: functional, Macaca mulatta, Lung; in short: as §1
[17] = Antiallergic activity in passively sensitized rhesus monkey lungs assessed as inhibition of antigen-induced histamine release at 1 x 10^-6 M by fluorometric analysis relative to control; assay type: functional, Macaca mulatta, Lung; in short: as §1
Rattus norvegicus [18] = experiment: Antiallergic activity in iv dosed rat assessed as inhibition of egg albumin-induced passive cutaneous anaphylaxis treated for 30 secs followed by egg albumin-challenge measured after 30 mins; assay type: functional; details: 0.5 h, read-out: ID50 (the source's name)
Rattus norvegicus [19] = experiment: Ratio of DSCG ID50 to compound ID50 for antiallergic activity in iv dosed rat; assay type: functional
Rattus norvegicus [20] = experiment: Antiallergic activity in rat assessed as inhibition of egg albumin-induced passive cutaneous anaphylaxis at 3.4 mg/kg, iv treated for 30 secs followed by egg albumin-challenge measured after 30 mins relative to control; assay type: functional; details: 0.5 h
Rattus norvegicus [21] = experiment: Antiallergic activity in rat assessed as inhibition of egg albumin-induced passive cutaneous anaphylaxis at 25 mg/kg, po treated for 15 mins followed by egg albumin-challenge measured after 30 mins relative to control; assay type: functional; in short: as §3
Rattus norvegicus [22] = experiment: Antiallergic activity in rat assessed as inhibition of egg albumin-induced passive cutaneous anaphylaxis at 100 mg/kg, iv treated for 30 secs followed by egg albumin-challenge measured after 30 mins relative to control; assay type: functional; details: 0.5 h
Lung [23] = experiment: Antiallergic activity in passively sensitized albino rat lungs assessed as inhibition of antigen-induced histamine release at 1 x 10^-9 M by fluorometric analysis relative to control; assay type: functional; in short: as §2
[24] = Antiallergic activity in passively sensitized rhesus monkey lungs assessed as inhibition of antigen-induced slow reacting substance of anaphylaxis release at 5 x 10^-6 M relative to control; assay type: functional, Macaca mulatta, Lung; in short: as §1
Rattus norvegicus [25] = experiment: Antiallergic activity in rat assessed as inhibition of egg albumin-induced passive cutaneous anaphylaxis at 0.2 mg/kg, iv treated for 30 secs followed by egg albumin-challenge measured after 30 mins relative to control; assay type: functional; details: 0.5 h
[26] = Antiallergic activity in passively sensitized rhesus monkey lungs assessed as inhibition of antigen-induced histamine release at 5 x 10^-6 M by fluorometric analysis relative to control; assay type: functional, Macaca mulatta, Lung; in short: as §1
Rattus norvegicus [27] = experiment: Antiallergic activity in rat assessed as inhibition of egg albumin-induced passive cutaneous anaphylaxis at 0.25 mg/kg, iv treated for 30 secs followed by egg albumin-challenge measured after 30 mins relative to control; assay type: functional; details: 0.5 h

SMILES	inhibition (INH) [3] [%]	inhibition (INH) (Lung [5]) [%]	inhibition (INH) (Lung [6]) [%]	ED50 (Rattus norvegicus [8]) [mg/kg]	inhibition (INH) [9] [%]	inhibition (INH) [10] [%]	inhibition (INH) [11] [%]	inhibition (INH) (Lung [12]) [%]	inhibition (INH) [13] [%]	inhibition (INH) [14] [%]	inhibition (INH) (Lung [15]) [%]	inhibition (INH) [16] [%]	inhibition (INH) [17] [%]	inhibition in vivo at 25 mg/kg (Rattus norvegicus [21]) [%]	also measured
CC(=O)C1=C(O)/C(=C(\C)Nc2ccc(O)c(N)c2)C(=O)OC1=O.Cl	66	47	42	0.8	40	-24	1	26	56	22	61	49	4		inhibition in vivo at 0.7 mg/kg (Rattus norvegicus [1]): 50%; ID30 [2]: 1.3 ×10⁻⁵ M; ID30 [4]: 3.3 ×10⁻⁵ M; Ratio (Rattus norvegicus [7]): 1
CC(=O)C1=C(O)/C(=C(\C)Nc2cc(NC(=O)C(O)CO)cc(NC(=O)C(O)CO)c2)C(=O)OC1=O (centres undefined)	7			2.9		-7	-0.5		7	-20			-30		ED50 (Rattus norvegicus [18]): 0.0009 mg/kg; Ratio (Rattus norvegicus [19]): 1000
CC(=O)C1=C(O)/C(=C(\C)Nc2ccc(N)c(O)c2)C(=O)OC1=O														40	inhibition in vivo at 3.4 mg/kg (Rattus norvegicus [20]): 50%
CC(=O)C1=C(O)/C(=C(\C)Nc2ccc(N(C)C)cc2)C(=O)OC1=O															inhibition in vivo at 100 mg/kg (Rattus norvegicus [22]): 11%
CC(=O)Nc1cc(N/C(C)=C2\C(=O)OC(=O)C(C(C)=O)=C2O)ccc1O		86	88		33		5	53		-31	76	25		50	inhibition (INH) (Lung [23]): 43%; inhibition (INH) [24]: -11%; inhibition in vivo at 0.2 mg/kg (Rattus norvegicus [25]): 50%; inhibition (INH) [26]: -32%
CC(=O)Nc1cccc(N/C(C)=C2\C(=O)OC(=O)C(C(C)=O)=C2O)c1														53	inhibition in vivo at 0.25 mg/kg (Rattus norvegicus [27]): 65%
